{"source": "ChEMBL document CHEMBL1126267", "about": "“A novel synthesis and potent antiinflammatory activity of 4-hydroxy-2(1H)-oxo-1-phenyl-1,8-naphthyridine-3-carboxamides” (1992)", "format_in_all_cases": "functional", "details_in_all_cases": "route oral", "key": {"Rattus norvegicus [1]": {"test_system": "Rattus norvegicus", "assay": "Antiinflammatory activity on Carrageenan rat's paw edema(CPE) after peroral administration of 100 mg/kg dose with control swelling of 68.1%"}, "Rattus norvegicus [2]": {"test_system": "Rattus norvegicus", "assay": "Compound was tested for the inhibition of rat reversed passive Arthus pleurisy after peroral administration of 100 mg/kg dose at 4.47*10e6 no of cells with 5.72*10e6 cells of control", "summary_of_the_method": "(§1)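 Male Wistar rats (about 250 g) under ether received 0.2 mL rabbit anti-egg-albumin antiserum intrapleurally. Thirty min later they got 15 mg EA/100 g body weight in 0.1 mL saline iv. Compounds were given orally beforehand. Rats were killed 4.5 h after induction and the thoracic cavity rinsed with 5 mL saline. Exudate volume and infiltrated cell count were read as mean ± SE. % inhibition is versus control.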"}, "Rattus norvegicus [3]": {"test_system": "Rattus norvegicus", "assay": "Inhibition of carrageenan-induced rat's paw edema (CPE) after peroral administration of 100 mg/kg dose.", "summary_of_the_method": "(§2)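 Male Wistar rats (about 150 g) were dosed orally with compound suspended in 5% arabic gum, 1 h before a subplantar hind-paw injection of 0.1 mL saline. The irritant was 1% zymosan for 33 or 1% λ-carrageenin for 34. Paw volume was measured by plethysmograph before dosing and at 4 h (zymosan) or 3 h (carrageenin). Swelling is relative to initial volume, as mean ± SEM. % inhibition is versus the control group's mean swelling.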"}, "Rattus norvegicus [4]": {"test_system": "Rattus norvegicus", "assay": "Antiinflammatory activity on Zymosan-induced rat's paw edema(ZPE) after peroral administration of 100 mg/kg dose with control swelling of 62.8%", "summary_of_the_method": "(§3)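 Male Wistar rats weighing about 150 g were dosed orally with compound suspended in 5% arabic gum. 1 h later, 1% zymosan in 0.1 mL saline was injected subplantarly into the hind paw. Paw volume was measured by plethysmograph before dosing and 4 h after zymosan, with edema as the volume difference. Inhibition % was derived from mean swelling versus the control group.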"}, "Rattus norvegicus [5]": {"test_system": "Rattus norvegicus", "assay": "Inhibition of Zymosan-induced rat's paw edema(ZPE) after peroral administration of 100 mg/kg dose.", "summary_of_the_method": "as §2"}, "Rattus norvegicus [6]": {"test_system": "Rattus norvegicus", "assay": "Compound was tested for the inhibition of rat reversed passive Arthus pleurisy after peroral administration of 100 mg/kg dose at 0.8 mL of exudate volume with 0.84 mL of control (injected intrapleurally)", "summary_of_the_method": "(§4)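 Male Wistar rats (about 250 g) were given compound orally before the antiserum. Under ether anesthesia, 0.2 mL rabbit anti-egg albumin antiserum was injected intrapleurally. After 30 min, egg albumin (15 mg/100 g body weight in 0.1 mL saline) was given iv. Rats were killed 4.5 h later and the thoracic cavity was rinsed with 5 mL saline. Exudate volume and infiltrated cell number were measured, with inhibition % versus controls as mean ± SEM.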"}, "Rattus norvegicus [7]": {"test_system": "Rattus norvegicus", "assay": "Compound was tested for the inhibition of rat reversed passive Arthus pleurisy after peroral administration of 100 mg/kg dose at 6.01*10e6 no of cells with 7.4*10e6 cells of control", "summary_of_the_method": "as §1"}, "Rattus norvegicus [8]": {"test_system": "Rattus norvegicus", "assay": "Antiinflammatory activity on Carrageenan rat's paw edema(CPE) after peroral administration of 100 mg/kg dose with control swelling of 64.2%"}, "Rattus norvegicus [9]": {"test_system": "Rattus norvegicus", "assay": "Compound was tested for the inhibition of rat reversed passive Arthus pleurisy after peroral administration of 100 mg/kg dose at 0.65 mL of exudate volume with 0.82 mL of control (injected intrapleurally)", "summary_of_the_method": "as §1"}, "Rattus norvegicus [10]": {"test_system": "Rattus norvegicus", "assay": "Antiinflammatory activity on Zymosan-induced rat's paw edema(ZPE) after peroral administration of 100 mg/kg dose with control swelling of 71.7%", "summary_of_the_method": "as §3"}, "Rattus norvegicus [11]": {"test_system": "Rattus norvegicus", "assay": "Compound was tested for the inhibition of rat reversed passive Arthus pleurisy after peroral administration of 100 mg/kg dose at 3.74*10e6 no of cells with 7.4*10e6 cells of control", "summary_of_the_method": "as §1"}, "Rattus norvegicus [12]": {"test_system": "Rattus norvegicus", "assay": "Compound was tested for the inhibition of rat reversed passive Arthus pleurisy after peroral administration of 100 mg/kg dose at 0.64 mL of exudate volume with 0.82 mL of control (injected intrapleurally)", "summary_of_the_method": "as §4"}, "Rattus norvegicus [13]": {"test_system": "Rattus norvegicus", "assay": "Compound was tested for the inhibition of rat reversed passive Arthus pleurisy after peroral administration of 100 mg/kg dose at 3.43+/-0.11*10e6 no of cells with 3.62*10e6 cells of control", "summary_of_the_method": "as §1"}, "Rattus norvegicus [14]": {"test_system": "Rattus norvegicus", "assay": "Antiinflammatory activity on Zymosan-induced rat's paw edema(ZPE) after peroral administration of 100 mg/kg dose with control swelling of 62.0%", "summary_of_the_method": "as §3"}, "Rattus norvegicus [15]": {"test_system": "Rattus norvegicus", "assay": "Compound was tested for the inhibition of rat reversed passive Arthus pleurisy after peroral administration of 100 mg/kg dose at 0.62 mL of exudate volume with 0.54 mL of control (injected intrapleurally)", "summary_of_the_method": "as §4"}, "Rattus norvegicus [16]": {"test_system": "Rattus norvegicus", "assay": "Antiinflammatory activity on Carrageenan rat's paw edema(CPE) after peroral administration of 100 mg/kg dose with control swelling of 74.7%"}}, "data": [{"smiles": "COc1ccc(NC(=O)c2c(O)c3cccnc3n(-c3ccccc3)c2=O)cc1", "values": [{"measurement": "Swelling", "setting": "Rattus norvegicus [1]", "value": 69.4, "unit": "%"}, {"measurement": "inhibition in vivo at 100 mg/kg", "setting": "Rattus norvegicus [2]", "value": 25.4, "unit": "%"}, {"measurement": "inhibition in vivo at 100 mg/kg", "setting": "Rattus norvegicus [3]", "value": -1.9, "unit": "%"}, {"measurement": "Swelling", "setting": "Rattus norvegicus [4]", "value": 62.6, "unit": "%"}, {"measurement": "inhibition in vivo at 100 mg/kg", "setting": "Rattus norvegicus [5]", "value": 0.3, "unit": "%"}, {"measurement": "inhibition in vivo at 100 mg/kg", "setting": "Rattus norvegicus [6]", "value": 5.1, "unit": "%"}]}, {"smiles": "O=C(Nc1ccc(Cl)nc1)c1c(O)c2cccnc2n(-c2ccccc2)c1=O", "values": [{"measurement": "inhibition in vivo at 100 mg/kg", "setting": "Rattus norvegicus [3]", "value": -4, "unit": "%"}, {"measurement": "inhibition in vivo at 100 mg/kg", "setting": "Rattus norvegicus [7]", "value": 18.8, "unit": "%"}, {"measurement": "Swelling", "setting": "Rattus norvegicus [8]", "value": 66.8, "unit": "%"}, {"measurement": "inhibition in vivo at 100 mg/kg", "setting": "Rattus norvegicus [5]", "value": 9.2, "unit": "%"}, {"measurement": "inhibition in vivo at 100 mg/kg", "setting": "Rattus norvegicus [9]", "value": 20.7, "unit": "%"}, {"measurement": "Swelling", "setting": "Rattus norvegicus [10]", "value": 65.1, "unit": "%"}]}, {"smiles": "O=C(NCc1ccncc1)c1c(O)c2cccnc2n(-c2ccccc2)c1=O", "values": [{"measurement": "inhibition in vivo at 100 mg/kg", "setting": "Rattus norvegicus [3]", "value": 15.4, "unit": "%"}, {"measurement": "inhibition in vivo at 100 mg/kg", "setting": "Rattus norvegicus [11]", "value": 49.5, "unit": "%"}, {"measurement": "Swelling", "setting": "Rattus norvegicus [8]", "value": 54.3, "unit": "%"}, {"measurement": "inhibition in vivo at 100 mg/kg", "setting": "Rattus norvegicus [5]", "value": 10, "unit": "%"}, {"measurement": "inhibition in vivo at 100 mg/kg", "setting": "Rattus norvegicus [12]", "value": 22, "unit": "%"}, {"measurement": "Swelling", "setting": "Rattus norvegicus [10]", "value": 64.5, "unit": "%"}]}, {"smiles": "O=C(Nc1ccc(Cl)cc1)c1c(O)c2cccnc2n(-c2ccccc2)c1=O", "values": [{"measurement": "Swelling", "setting": "Rattus norvegicus [1]", "value": 66.4, "unit": "%"}, {"measurement": "inhibition in vivo at 100 mg/kg", "setting": "Rattus norvegicus [3]", "value": 2.5, "unit": "%"}, {"measurement": "inhibition in vivo at 100 mg/kg", "setting": "Rattus norvegicus [5]", "value": 11.6, "unit": "%"}, {"measurement": "inhibition in vivo at 100 mg/kg", "setting": "Rattus norvegicus [13]", "value": 18.8, "unit": "%"}, {"measurement": "Swelling", "setting": "Rattus norvegicus [14]", "value": 54.8, "unit": "%"}, {"measurement": "inhibition in vivo at 100 mg/kg", "setting": "Rattus norvegicus [15]", "value": -16.3, "unit": "%"}]}, {"smiles": "CCOC(=O)c1c(O)c2cccnc2n(-c2ccccc2)c1=O", "values": [{"measurement": "inhibition in vivo at 100 mg/kg", "setting": "Rattus norvegicus [3]", "value": 15.5, "unit": "%"}, {"measurement": "inhibition in vivo at 100 mg/kg", "setting": "Rattus norvegicus [5]", "value": 23.5, "unit": "%"}, {"measurement": "Swelling", "setting": "Rattus norvegicus [14]", "value": 47.2, "unit": "%"}, {"measurement": "Swelling", "setting": "Rattus norvegicus [16]", "value": 63.1, "unit": "%"}]}]}
